# Most compounds without a hit are left out; they make up all but 2.9% or so of the library.
# SIAE inh: human SIAE inhibitors, primary screen, biochemical, fluorescence polarization, FP-Rh probe, 1536-well HTS. Sialate O-acetylesterase (Homo sapiens), Q9HAT2. SIAE FP-Rh probe binding. inhibition, % at 9.66 µM. actives 0.69% (n = 370,000);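 active = inhibition above a cutoff: mean of compounds within the control limits plus 3 SD of those, cut at about 17% in these data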;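 note: 0% = plate median of compound wells and 100% = probe without SIAE protein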
# Target sequence (Q9HAT2 whole entry, looked up): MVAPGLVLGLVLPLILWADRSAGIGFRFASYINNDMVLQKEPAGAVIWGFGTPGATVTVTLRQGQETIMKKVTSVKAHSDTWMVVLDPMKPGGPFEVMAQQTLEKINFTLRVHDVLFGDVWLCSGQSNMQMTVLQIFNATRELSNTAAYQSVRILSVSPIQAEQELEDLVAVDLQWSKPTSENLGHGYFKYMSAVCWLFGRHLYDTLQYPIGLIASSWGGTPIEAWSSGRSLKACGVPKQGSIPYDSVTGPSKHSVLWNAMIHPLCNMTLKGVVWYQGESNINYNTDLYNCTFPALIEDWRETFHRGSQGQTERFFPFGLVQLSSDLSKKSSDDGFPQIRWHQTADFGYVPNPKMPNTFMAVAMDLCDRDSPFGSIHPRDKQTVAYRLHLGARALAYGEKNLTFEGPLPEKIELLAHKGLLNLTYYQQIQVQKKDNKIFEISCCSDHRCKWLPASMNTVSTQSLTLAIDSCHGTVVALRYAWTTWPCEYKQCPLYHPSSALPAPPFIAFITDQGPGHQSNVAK
# PRMT1 inh: PRMT1 methyltransferase inhibitors, primary screen, biochemical, fluorescence polarization; Protein arginine N-methyltransferase 1 (Homo sapiens), Q99873; recombinant PRMT1, activity-based probe fluorescence polarization; inhibition, % at 2.79 µM; actives 1.3% (n = 370,000); AID 652257, 2013;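 active = inhibition above about 21% made by adding two undisclosed values, limit read from the data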
# mABHD4 FP: ABHD4 inhibitors, primary screen, biochemical, fluorescence polarization, mouse; AID 720543, 2013; actives 0.54% (n = 370,000); inhibition, % at 8.92 µM; purified mABHD4, FP-Rh probe fluorescence polarization; (Lyso)-N-acylphosphatidylethanolamine lipase (Mus musculus), Q8VD66;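 active = inhibition exceeding the mean over every tested compound plus 3 SD, cut at about 30% in these data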;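 note: 0% = plate median of compound wells and 100% = S159A mutant with DMSO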
#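 Test system: mABHD4 protein; Read-out basis: % inhibition; Incubation: 45 min + 60 min at 25 °C; Repeats: single replicate; Technique: fluorescence polarization with parallel and perpendicular emission, 525/598 nm; Compound: 8.92 µM, single dose; Benchmarks: full inhibition S159A mutant plus DMSO, zero as sample-well median.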
# TCR-CD3 inh: inhibitors of human TCR-CD3 interaction, primary screen, biochemical, fluorescence, TAMRA-labeled TCR probe; inhibition, % at 9.4 µM; actives 0.37% (n = 360,000); AID 651800, 2012; T-cell receptor (TCR);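 note: recombinant mutant TCR 2C K166C tagged with TAMRA read by polarization; 0% = receptor in buffer alone and 100% = receptor with positive control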
# PAD4 inh: human PAD4 inhibitors, primary screen, biochemical, fluorescence polarization, 1536-well format; Protein-arginine deiminase type-4 (Homo sapiens), Q9UM07; recombinant PAD4, RCA probe fluorescence polarization; inhibition, % at 6.36 µM; actives 0.41% (n = 330,000); AID 485272, 2010;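 active = percent inhibition above a cutoff equal to the mean of all tested compounds plus 3 SD, cut at about 15% in these data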;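 note: 0% = PAD4 with RCA probe and DMSO and 100% = probe without PAD4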
# HTRA1 inh: HTRA1 serine protease inhibitors, primary screen, biochemical, fluorescence polarization, HTS; recombinant HTRA1, FP-rhodamine activity-based probe; inhibition, % at 5.96 µM; actives 0.5% (n = 340,000); AID 504803, 2011; in the data active = inhibition above about 36%;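 note: 0% = enzyme with DMSO and 100% = wells lacking enzyme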
# BSA probe FL: compounds interfering with TAMRA-BSA probe, counter-screen for TCR-CD3 interaction inhibitor project, biochemical, fluorescence, TAMRA-labeled BSA | inhibition, % at 9.4 µM | actives 10% (n = 1,200) | TAMRA-labeled BSA probe fluorescence counterscreen | shares compounds with TCR-CD3 inh; in the data active = inhibition above about 23%;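 note: 0% = buffer low control and 100% = reference high control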
# TCR-CD3 inh conf: TCR-CD3 interaction inhibitors, retest, confirmation, biochemical, fluorescence, TAMRA-labeled TCR probe; TAMRA-labeled TCR probe fluorescence binding assay; actives 48% (n = 1,200); inhibition, % at 9.4 µM; shares compounds with TCR-CD3 inh
# PRMT1 confirm: PRMT1 methyltransferase inhibitors, confirmation, biochemical, fluorescence polarization, triplicate; shares compounds with PRMT1 inh; recombinant His-PRMT1, activity-based probe fluorescence polarization; inhibition, % at 2.79 µM; actives 42% (n = 3,300);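 active = mean inhibition across replicates above the hit cutoff derived for the earlier primary screen, cut at about 22% in these data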
# mABHD4 conf: ABHD4 inhibitors, retest, confirmation, biochemical, fluorescence polarization, mouse. shares compounds with mABHD4 FP. purified mABHD4, FP-Rh probe fluorescence polarization. inhibition, % at 8.92 µM. actives 55% (n = 1,800). AID 720658, 2013;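 active = mean inhibition across replicates above the hit cutoff set in the primary screen, cut at about 30% in these data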;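 note: 0% = wild-type ABHD4 with DMSO and 100% = catalytically dead S159A mutant with DMSO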
# Numbers without * were called inactive; nt = no result given. Cut-off read from the data, not from the text of the source, unless noted: active = inhibition above about 19%; inactive = the rest.
SMILES,SIAE inh,PRMT1 inh,mABHD4 FP,TCR-CD3 inh,PAD4 inh,HTRA1 inh,BSA probe FL,TCR-CD3 inh conf,mABHD4 conf,others
O=c1c(O)c(-c2cc(O)c(O)c(O)c2)oc2cc(O)cc(O)c12,56.4*,53.9*,42.4*,28.7*,-6.3,17.1,-9.5,45.0*,48.1*,
Cc1ccc(S(=O)(=O)N(C)CCN(C)S(=O)(=O)c2ccc(C)cc2)cc1,-6.0,8.6,-8.8,-5.1,nt,-4.3,nt,nt,nt,
Cc1ccc(CNC(=O)c2ccc(CS(=O)(=O)c3ccccc3)o2)cc1,2.5,0.2,4.7,2.1,-5.1,-5.8,nt,nt,nt,
CCCC(=O)N(Cc1cc(=O)[nH]c2ccccc12)c1ccc(C)cc1C,0.7,-6.4,-7.5,-1.1,nt,-9.9,nt,nt,nt,
O=C(C1CCN(c2ncnc3c2sc2cccc(F)c23)CC1)N1CCN(Cc2ccccc2)CC1,-3.0,-7.2,-6.2,nt,nt,nt,nt,nt,nt,
O=C1NC(=S)S/C1=C\C=C\c1ccc([N+](=O)[O-])o1,0.3,42.9*,41.6*,31.7*,nt,8.4,-1.4,28.7*,27.6,PRMT1 confirm=28.1*
O=[N+]([O-])c1ccc(O)c(/C=N/NC(=S)Nc2ccc(Cl)cc2Cl)c1,14.0,-2.2,34.6*,22.9*,-1.7,31.9,-2.1,32.5*,26.7,
O=C1C=CC(=O)c2c(O)c(N3CCN(CCO)CC3)c(Cl)c(O)c21,9.9,51.9*,35.2*,62.8*,nt,35.0,9.8,38.8*,78.6*,PRMT1 confirm=84.9*
O=C(CSc1nnc(-c2ccco2)c(-c2ccco2)n1)c1ccccc1,10.4,64.9*,45.8*,34.7*,-3.2,27.0,-15.8,18.9*,17.3,
N#C/C(=C\c1cc(O)c(O)c(O)c1)C(N)=O,0.1,58.6*,38.5*,31.7*,9.7,17.9,-6.4,12.7,20.1,
O=C(COC(=O)c1c2c(nc3ccccc13)/C(=C/c1ccco1)CC2)NC1CCCC1,26.9*,34.6*,50.8*,22.7*,nt,59.9*,-18.2,12.6,28.3,PRMT1 confirm=27.8*
CCN(CC)c1cccc(OCC(=O)N(C)CCC#N)c1,-46.5,2.3,63.5*,21.2*,44.9*,22.9,-69.9,-25.4,-52.7,
O=C1C(=Cc2ccco2)CCC1=Cc1ccco1,12.3,53.4*,30.5*,45.4*,nt,34.0,-6.5,17.2,6.4,PRMT1 confirm=50.1*
S=c1[nH]nc(-c2cc(-c3ccccc3)n[nH]2)n1/N=C/C=C/c1ccccc1,-18.6,3.3,-2.7,-4.1,1.1,-22.5,nt,nt,nt,
COC(=O)CSc1nnc(-c2ccc(NS(=O)(=O)c3ccc(C)c(C)c3)cc2)o1,-1.1,0.0,3.5,nt,nt,nt,nt,nt,nt,
O=C(COC(=O)c1cc2ccccc2cc1O)NC1CCCCC1,-0.2,2.5,-3.1,-0.8,1.2,-7.5,nt,nt,nt,
Cc1ccc(C(=O)NC2CCCCN(Cc3ccc(Cl)cc3)C2=O)c(C)c1 (stereo not given),4.4,1.3,-0.2,nt,nt,nt,nt,nt,nt,
CC(C)(C)OC(=O)N1CCC(N[C@@H](Cc2ccccc2)C(=O)NCCc2c[nH]c3ccccc23)(C(=O)NC2CCCCC2)CC1,3.1,-2.2,-1.9,nt,nt,nt,nt,nt,nt,
c1ccc(C2OC3c4cccc5cccc(c45)C3N2c2ccccc2)cc1 (stereo not given),2.4,24.5*,47.8*,25.5*,4.2,3.4,7.2,2.6,-21.2,

# From PubChem BioAssay
